Reference: ChEMBL document CHEMBL2331536, “Indenoindolone derivatives as topoisomerase II-inhibiting anticancer agents” (Bioorg Med Chem Lett, 2013)
The source made the active and inactive calls. The rule behind the calls is not given here.

Assays:
[1] = biological target: DNA topoisomerase 2-alpha (Homo sapiens) (UniProt P11388); test: Inhibition of human topoisomerase 2alpha at 100 uM incubated for 30 mins at 37 degC by agarose-gel electrophoresis based ATP-dependent kDNA decatenation assay
Summary of the method: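 Commercial topoisomerase drug-screening kit, in vitro ATP-dependent assay. kDNA treated with hTopoIIα plus test agent or 100 µM etoposide, 37 °C, 30 min. Run on 1% agarose gel in TAE buffer; decatenated product quantified.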

HEK293 = test: Cytotoxicity against HEK293 cells after 48 hrs by MTT assay; format: functional; settings: Homo sapiens, HEK293, 48 h; read-out: LC50 (the source's name)
Summary of the method: (§1)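 HEK-293 (ATCC CRL-1573) or normal monkey kidney Vero (ATCC CCL-81) cells were plated, then exposed to a range of compound concentrations for 48 h. MTT was added, and the formazan was dissolved in detergent solution and read at 570 nm. LC50 is the concentration giving 50% cell death. Data are the mean SD of three separate experiments.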

[2] = biological target: T1, DNA topoisomerase 1 (Homo sapiens) (UniProt P11387); test: Inhibition of human DNA topoisomerase 1 assessed as effect on relaxation of negatively super colied DNA at 100 uM incubated for 30 mins at 37 degC by agarose-gel electrophoresis
T1 sequence (whole entry): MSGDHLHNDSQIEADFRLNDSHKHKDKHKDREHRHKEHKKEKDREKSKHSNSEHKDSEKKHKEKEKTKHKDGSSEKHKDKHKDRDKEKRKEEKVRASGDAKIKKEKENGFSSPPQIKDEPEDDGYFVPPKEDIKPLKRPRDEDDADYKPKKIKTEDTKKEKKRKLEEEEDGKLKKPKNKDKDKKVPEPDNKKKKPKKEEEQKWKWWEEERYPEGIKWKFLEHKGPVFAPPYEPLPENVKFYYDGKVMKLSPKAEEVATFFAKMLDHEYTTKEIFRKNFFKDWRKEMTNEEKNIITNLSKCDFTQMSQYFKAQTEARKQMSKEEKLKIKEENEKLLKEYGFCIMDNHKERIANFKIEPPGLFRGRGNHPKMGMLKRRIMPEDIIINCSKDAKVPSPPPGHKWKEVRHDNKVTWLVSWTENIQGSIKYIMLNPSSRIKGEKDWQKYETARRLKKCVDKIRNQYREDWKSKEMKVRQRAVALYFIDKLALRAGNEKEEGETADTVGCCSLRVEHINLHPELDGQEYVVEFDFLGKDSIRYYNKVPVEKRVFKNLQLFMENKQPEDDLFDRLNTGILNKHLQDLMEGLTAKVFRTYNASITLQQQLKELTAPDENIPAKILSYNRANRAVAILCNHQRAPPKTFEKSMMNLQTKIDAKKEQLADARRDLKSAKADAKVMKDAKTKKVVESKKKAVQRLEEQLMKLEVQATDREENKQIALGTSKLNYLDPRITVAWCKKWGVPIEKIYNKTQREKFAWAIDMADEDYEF
Summary of the method: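 Negatively supercoiled DNA treated with human topoisomerase I plus test agent or 100 µM camptothecin, 37 °C, 30 min. Relaxation judged on 1% agarose gel electrophoresis in TAE buffer.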

Nucleic Acid = test: Induction of DNA intercalation in negatively Escherichia coli super coiled small circular plasmid DNA assessed as retradation of DNA migration at 100 uM incubated for 20 mins at 37 degC by agarose-gel electrophoresis; format: nucleic-acid assay
Summary of the method: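 250 ng negatively supercoiled small circular plasmid DNA (from E. coli) incubated with test agent or ethidium bromide, 37 °C, 20 min. Products resolved on 1% agarose gel in TAE buffer.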

[3] = Cytotoxicity against african green monkey Vero cells after 48 hrs by MTT assay; format: cell-based; settings: chlorocebus sabaeus, read-out: LC50; summary of the method: as §1

DNA topoisomerase 2-alpha (Homo sapiens), sequence (P11388 whole entry): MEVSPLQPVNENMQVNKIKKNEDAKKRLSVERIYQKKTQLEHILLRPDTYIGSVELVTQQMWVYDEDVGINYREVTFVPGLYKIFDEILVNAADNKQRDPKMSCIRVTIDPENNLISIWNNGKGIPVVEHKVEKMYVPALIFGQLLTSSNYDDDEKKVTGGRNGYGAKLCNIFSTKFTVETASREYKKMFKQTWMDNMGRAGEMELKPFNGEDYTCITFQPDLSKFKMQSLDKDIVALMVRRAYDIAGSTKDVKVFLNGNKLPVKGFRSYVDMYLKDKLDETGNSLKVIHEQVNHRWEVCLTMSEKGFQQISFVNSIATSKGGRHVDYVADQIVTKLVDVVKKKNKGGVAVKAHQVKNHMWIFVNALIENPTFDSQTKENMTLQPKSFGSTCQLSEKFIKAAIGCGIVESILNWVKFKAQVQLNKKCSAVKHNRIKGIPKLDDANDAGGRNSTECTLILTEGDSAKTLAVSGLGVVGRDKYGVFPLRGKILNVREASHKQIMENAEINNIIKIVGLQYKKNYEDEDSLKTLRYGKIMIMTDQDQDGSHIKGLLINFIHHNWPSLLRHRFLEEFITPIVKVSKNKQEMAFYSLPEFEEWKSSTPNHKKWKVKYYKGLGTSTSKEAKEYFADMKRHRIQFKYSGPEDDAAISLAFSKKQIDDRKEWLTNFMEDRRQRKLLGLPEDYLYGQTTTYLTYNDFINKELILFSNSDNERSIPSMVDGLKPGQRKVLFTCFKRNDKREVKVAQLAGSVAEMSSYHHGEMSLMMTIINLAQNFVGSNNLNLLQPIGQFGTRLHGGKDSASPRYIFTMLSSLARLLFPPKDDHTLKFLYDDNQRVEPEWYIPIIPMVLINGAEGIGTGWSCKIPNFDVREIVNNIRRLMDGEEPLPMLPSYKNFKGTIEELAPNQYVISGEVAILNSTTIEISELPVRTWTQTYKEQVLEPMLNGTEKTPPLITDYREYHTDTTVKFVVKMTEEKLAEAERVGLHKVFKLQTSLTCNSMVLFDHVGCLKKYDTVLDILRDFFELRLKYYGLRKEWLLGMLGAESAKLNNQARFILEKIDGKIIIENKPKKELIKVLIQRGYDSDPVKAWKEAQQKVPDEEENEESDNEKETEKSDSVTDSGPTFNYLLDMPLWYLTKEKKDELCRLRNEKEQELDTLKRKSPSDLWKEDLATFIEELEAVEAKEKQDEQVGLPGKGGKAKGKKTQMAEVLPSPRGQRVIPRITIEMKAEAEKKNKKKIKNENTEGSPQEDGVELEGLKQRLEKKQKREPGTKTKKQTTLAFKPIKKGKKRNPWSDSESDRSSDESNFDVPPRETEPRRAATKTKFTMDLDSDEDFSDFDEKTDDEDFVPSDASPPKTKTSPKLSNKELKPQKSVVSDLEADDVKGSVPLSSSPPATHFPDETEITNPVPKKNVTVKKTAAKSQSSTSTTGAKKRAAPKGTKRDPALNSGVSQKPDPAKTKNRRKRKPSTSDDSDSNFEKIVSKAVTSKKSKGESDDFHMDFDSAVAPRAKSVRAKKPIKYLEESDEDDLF

## COc1ccc(N/N=C2\c3ccccc3-c3c2c2ccccc2n3Cc2ccccc2)cc1
[1]
  inhibition: Active

## COc1ccc(N/N=C2\c3ccccc3-c3c2c2ccccc2n3C)cc1
[1]
  inhibition: Active

## O=c1[nH]cc(F)c(=O)[nH]1 [FLUOROURACIL]
HEK293
  CC50: 25 µM

## COc1ccc2c(c1)/C(=N\O)c1c-2n(C)c2ccccc12
[2]
  inhibition: inactive
HEK293
  CC50: 5 µM
Nucleic Acid
  Activity: inactive
[3]
  CC50 at 48 h: 60 µM
[1]
  inhibition: Active

## COc1cc([C@@H]2c3cc4c(cc3[C@@H](O[C@@H]3O[C@@H]5CO[C@@H](C)O[C@H]5[C@H](O)[C@H]3O)[C@H]3COC(=O)[C@H]23)OCO4)cc(OC)c1O [ETOPOSIDE]
HEK293
  CC50: 17 µM
Nucleic Acid
  Activity: inactive
[3]
  CC50 at 48 h: 29 µM

## COc1ccc2c(c1)C(O)c1c-2n(C)c2ccccc12 (centres undefined)
[2]
  inhibition: inactive
HEK293
  CC50: 4 µM
Nucleic Acid
  Activity: inactive
[3]
  CC50 at 48 h: 30 µM
[1]
  inhibition: Active

## c1ccc(Cn2c3c(c4ccccc42)/C(=N/Nc2ccccc2)c2ccccc2-3)cc1
[1]
  inhibition: Active

## Cc1ccc(N/N=C2\c3ccccc3-c3c2c2ccccc2n3C)cc1
[1]
  inhibition: Active

## COc1ccc2c(c1)c1c(n2C)-c2ccccc2/C1=N\Nc1ccccc1
[1]
  inhibition: Active

## CN1c2ccccc2C2=C(O)c3ccccc3C21 (centres undefined)
[1]
  inhibition: Active

## COc1ccc(N/N=C2/c3cc(OC)c(OC)cc3-c3c2c2ccccc2n3C)cc1
[1]
  inhibition: Active

## O=C(N/N=C1\c2ccccc2-c2c1c1ccccc1n2Cc1ccccc1)Nc1ccccc1
[1]
  inhibition: Active

## O/N=C1\c2ccccc2-c2[nH]c3ccccc3c21
[2]
  inhibition: inactive
HEK293
  CC50: 6 µM
Nucleic Acid
  Activity: inactive
[3]
  CC50 at 48 h: 60 µM
[1]
  inhibition: Active

## COc1cc2c(c(OC)c1OC)-c1c(c3ccccc3n1C)C2O (centres undefined)
[2]
  inhibition: inactive
HEK293
  CC50: 8 µM
Nucleic Acid
  Activity: inactive
[3]
  CC50 at 48 h: 40 µM
[1]
  inhibition: Active

## CC[n+]1c(-c2ccccc2)c2cc(N)ccc2c2ccc(N)cc21
Nucleic Acid
  Activity: Active

## O/N=C1\c2ccccc2-c2c1c1ccccc1n2Cc1ccccc1
[1]
  inhibition: Active

## Cn1c2c(c3ccccc31)/C(=N/NC(=O)Nc1ccccc1)c1ccccc1-2
[1]
  inhibition: Active

## NC(=S)N/N=C1\c2ccccc2-c2[nH]c3ccccc3c21
[2]
  inhibition: inactive
HEK293
  CC50: 7 µM
Nucleic Acid
  Activity: inactive
[3]
  CC50 at 48 h: 50 µM
[1]
  inhibition: Active

## COc1ccc2c(c1)/C(=N\Nc1ccccc1)c1c-2n(C)c2ccccc12
[1]
  inhibition: Active

## Cn1c2c(c3ccccc31)/C(=N/Nc1ccccc1)c1ccccc1-2
[1]
  inhibition: Active

## COc1ccc(N/N=C2/c3cc(OC)c(OC)c(OC)c3-c3c2c2ccccc2n3C)cc1
[1]
  inhibition: Active

## c1ccc(N/N=C2\c3ccccc3-c3[nH]c4ccccc4c32)cc1
[1]
  inhibition: Active
